Measurements pooled from the literature.
Lines come from different studies, so protocols differ.
Target: Tyrosine-protein kinase Blk (BLK, Homo sapiens, UniProt P51451)

Nc1ncc(-c2nc(N3CCOCC3)nc(N3CCOCC3)n2)c(C(F)F)n1
remaining binding (binding; competition with immobilised ligand; 10 µM): 70%

Cc1nn(C)cc1-c1nc2c(N3CCN(Cc4ccc(Cl)cc4)CC3)c(Cl)cnc2[nH]1
remaining binding (binding; competition with immobilised ligand; 1 µM): 100%

COc1cc(Nc2ncc(F)c(Nc3ccc4c(n3)NC(=O)C(C)(C)O4)n2)cc(OC)c1OC
inhibition (binding; competition with immobilised ligand; 10 µM): 100%

Cn1cc(-c2cc(F)cc(N3CCn4c(cc5c4CCCC5)C3=O)c2CO)cc(Nc2ccc(N3CCN(C4COC4)CC3)cn2)c1=O
inhibition (enzyme activity; inhibitor; 0.1 µM): 14%

Cn1cncc1[C@](O)(COc1ccc(C#N)cc1-c1ccc(OC(F)(F)F)cc1)c1ccc(C#N)cc1
remaining binding (cell-free assay; competition with immobilised ligand; 1 µM): 90%

COc1ncccc1-c1cnn2ccc(N3CCN(C(=O)OC(C)C)CC3)nc12
remaining binding (binding; competition with immobilised ligand; 1 µM): 100%

C#Cc1n[nH]c2c(-c3cn([C@@H](C)c4ccccc4)c(=O)[nH]c3=O)cc(F)cc12
inhibition (enzyme activity; inhibitor; 0.1 µM): -5.4%

CC(C)(C)c1cc(C=C(C#N)C#N)cc(Br)c1O
remaining activity (enzyme activity; inhibitor; 0.5 µM): 97.9%

Cn1cc(-c2cccc(N3CCc4c(sc5c4CC(C)(C)C5)C3=O)c2CO)cc(Nc2ccncn2)c1=O
inhibition (enzyme activity; inhibitor; 1 µM): -3%

C#Cc1n[nH]c2c(-c3cn([C@@H](C)c4ccccn4)c(=O)[nH]c3=O)cc(F)cc12
inhibition (enzyme activity; inhibitor; 0.1 µM): -5.3%

O=c1[nH]c2ccccc2n1C1CCN(Cc2ccc(-c3[nH]c4cc5ncnc5cc4nc3-c3ccccc3)cc2)CC1
remaining signal (cell-free assay; 0.5 µM): 106%
